≈ marks a conversion by molar mass, not a printed value. Calls of active or inactive are those of the source. The rule behind the calls is not given here.
How the values were obtained:
Candida albicans [1] = test: Antifungal activity against Candida albicans isolate g5 grown in YNB medium incubated for 24 hrs by microdilution method; format: functional; settings: isolate g5, 24 h
Procedure, shortened: (§1)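 C. albicans standard strain SC5314 and clinical isolates g5 and 17# tested by broth microdilution in YNB or RPMI 1640 medium. Plates incubated at 35 °C for up to 72 h, with visual readings taken at 24 h. MIC taken as the lowest concentration preventing visible growth.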

Colletotrichum = test: Antifungal activity against Colletotrichum (W. anthracnose) assessed as reduction in growth at 50 mg/l by mycelium growth rate method relative to control; format: functional
Procedure, shortened: (§2)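 Mycelium growth rate method against S. sclerotiorum, P. capsici, P. piricola, R. cerealis, W. anthracnose and R. bakanae. Each compound tested at 50 mg/L, with chlorothalonil and PTB as controls. Relative inhibitory ratio (%) calculated from mycelial growth.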

Amaranthus retroflexus [2] = test: Pre-emergence herbicidal activity against Amaranthus retroflexus assessed as reduction in growth at 300g/ha measured after 24 days by green house pot method relative to control; format: functional; settings: 576 h
Phytophthora capsici = test: Antifungal activity against Phytophthora capsici assessed as reduction in growth at 50 mg/l by mycelium growth rate method relative to control; format: functional; procedure, shortened: as §2
[3] = tested on: Brassica rapa subsp. oleifera; test: Herbicidal activity against Brassica campestris L assessed as inhibition of rape root growth at 10 mg/l root growth incubated for 48 hrs relative to control; format: functional
Procedure, shortened: (§3)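 Rape seeds soaked in distilled water for 4 h, then placed on filter paper wetted with inhibitor solution, 15 seeds per 6-cm dish. Germinated in the dark at 28 °C for 48 h. Mean length of 10 roots per plate measured.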

Amaranthus retroflexus [4] = test: Post-emergence herbicidal activity against Amaranthus retroflexus assessed as reduction in growth at 300g/ha measured after 24 days by green house pot method relative to control; format: functional; settings: 576 h
Candida albicans [5] = test: Antifungal activity against Candida albicans SC5314 grown in RPMI 1640 medium incubated for 24 hrs by microdilution method; format: functional; settings: SC5314, 24 h; procedure, shortened: as §1
[6] = tested on: Brassica rapa subsp. oleifera; test: Post-emergence herbicidal activity against Brassica campestris assessed as reduction in growth at 300g/ha measured after 24 days by green house pot method relative to control; format: functional; settings: 576 h
Tobacco mosaic virus [7] = test: Antiviral activity against Tobacco mosaic virus inoculated in Nicotiana tabacum leaves assessed as passivation by measuring local lesion numbers at 100 mg/l pre-incubated with virus for 30 mins followed by inoculation and measured up to 4 days; format: functional
Procedure, shortened: (§4)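 Passivation assay: TMV mixed with an equal volume of compound solution for 30 min, then rubbed onto the left half of N. tabacum L. leaves. The right half received virus mixed with solvent as control. Local lesions counted 3–4 days after inoculation. Compounds tested at 500 or 100 mg/L.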

Sclerotinia sclerotiorum = test: Antifungal activity against Sclerotinia sclerotiorum assessed as reduction in growth at 50 mg/l by mycelium growth rate method relative to control; format: functional; procedure, shortened: as §2
[8] = tested on: Severe acute respiratory syndrome-related coronavirus; test: Inhibition of SARS coronavirus M protease using AVLQSGFRKK as substrate at 20 uM by FRET assay relative to control
Procedure, shortened: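 Purified SARS-CoV Mpro assayed by FRET. Protein, compound and substrate were preheated at 37 °C and oscillated. Fluorescence (ex 320/em 405 nm) was read every 5 s for 200 reads.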

[9] = tested on: Botryosphaeria berengeriana; test: Antifungal activity against Physalospora pyricola assessed as reduction in growth at 50 mg/l by mycelium growth rate method relative to control; format: functional; procedure, shortened: as §2
[10] = tested on: Brassica rapa subsp. oleifera; test: Pre-emergence herbicidal activity against Brassica campestris assessed as reduction in growth at 300g/ha measured after 24 days green house pot method relative to control; format: functional; settings: 576 h
Arabidopsis thaliana [11] = test: Inhibition of Arabidopsis thaliana AHAS catalytic subunit using pyruvate as substrate at 10 uM measured after 30 mins by colorimetric method relative to control
Procedure, shortened: (§5)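 Colorimetric assay in 50 mM potassium phosphate pH 7.0 with 50 mM pyruvate, 1 mM thiamine diphosphate, 10 mM MgCl2 and 10 μM FAD. Incubated 30 min at 37 °C for plant AHAS and 30 °C for fungal AHAS. Acetolactate formed was then quantified.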

Echinochloa crus-galli [12] = test: Pre-emergence herbicidal activity against Echinochloa crus-galli assessed as reduction in growth at 300g/ha measured after 24 days by green house pot method relative to control; format: functional; settings: 576 h
Candida albicans [13] = test: Inhibition of Candida albicans AHAS catalytic subunit at 100 uM using pyruvate as substrate measured after 30 mins by colorimetric method relative to control; procedure, shortened: as §5
Candida albicans [14] = test: Antifungal activity against Candida albicans isolate 17 grown in YNB medium incubated for 24 hrs by microdilution method; format: functional; settings: isolate 17, 24 h; procedure, shortened: as §1
Ceratobasidium cereale [15] = test: Antifungal activity against Rhizoctonia cerealis assessed as reduction in growth at 50 mg/l by mycelium growth rate method relative to control; format: functional; procedure, shortened: as §2
Echinochloa crus-galli [16] = test: Post-emergence herbicidal activity against Echinochloa crus-galli assessed as reduction in growth at 300g/ha measured after 24 days by green house pot method relative to control; format: functional; settings: 576 h
Candida albicans [17] = test: Antifungal activity against Candida albicans SC5314 grown in YNB medium incubated for 24 hrs by microdilution method; format: functional; settings: SC5314, 24 h; procedure, shortened: as §1
Candida albicans [18] = test: Antifungal activity against Candida albicans isolate g5 grown in RPMI 1640 medium incubated for 24 hrs by microdilution method; format: functional; settings: isolate g5, 24 h; procedure, shortened: as §1
Digitaria adscendens [19] = test: Post-emergence herbicidal activity against Digitaria adscendens assessed as reduction in growth at 300g/ha measured after 24 days by based green house pot method relative to control; format: functional; settings: 576 h
Mythimna separata = test: Insecticidal activity against Mythimna separata assessed as larval mortality at 600 mg/l by leaf-dip method; format: functional
Candida albicans [20] = test: Antifungal activity against Candida albicans isolate 17 grown in RPMI 1640 medium incubated for 24 hrs by microdilution method; format: functional; settings: isolate 17, 24 h; procedure, shortened: as §1
[21] = tested on: Brassica rapa subsp. oleifera; test: Herbicidal activity against Brassica campestris L assessed as inhibition of rape root growth at 100 mg/l root growth incubated for 48 hrs relative to control; format: functional; procedure, shortened: as §3
Digitaria adscendens [22] = test: Pre-emergence herbicidal activity against Digitaria adscendens assessed as reduction in growth at 300g/ha measured after 24 days by green house pot method relative to control; format: functional; settings: 576 h
Tobacco mosaic virus [23] = test: Antiviral activity against Tobacco mosaic virus inoculated in Nicotiana tabacum leaves assessed as passivation by measuring local lesion numbers at 500 mg/l pre-incubated with virus for 30 mins followed by inoculation and measured up to 4 days; format: functional; procedure, shortened: as §4
Fusarium fujikuroi = test: Antifungal activity against Gibberella fujikuroi assessed as reduction in growth at 50 mg/l by mycelium growth rate method relative to control; format: functional; procedure, shortened: as §2
Candida albicans [24] = test: Inhibition of Candida albicans AHAS catalytic subunit at 10 uM using pyruvate as substrate measured after 30 mins by colorimetric method relative to control; procedure, shortened: as §5
Arabidopsis thaliana [25] = test: Inhibition of Arabidopsis thaliana AHAS catalytic subunit using pyruvate as substrate at 100 uM measured after 30 mins by colorimetric method relative to control; procedure, shortened: as §5
[26] = Cytotoxicity against HEK293T cells assessed as reduction in cell growth incubated for 48 hrs by MTT assay; format: cell-based, HEK-293T; settings: human
Procedure, shortened: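 293T cells in logarithmic phase seeded at 12000 cells/well overnight, then exposed to a range of compound concentrations for 48 h. MTT added for a further 4 h, formazan dissolved in DMSO, and OD570 read. CC50 is the concentration reducing viability by 50%.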

[27] = Inhibition of SARS coronavirus M protease using AVLQSGFRKK as substrate by FRET assay; design: species or system Severe acute respiratory syndrome-related coronavirus
Procedure, shortened: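 Purified SARS-CoV Mpro assayed by FRET. Protein, compound and substrate were preheated at 37 °C and oscillated. Fluorescence (ex 320/em 405 nm) was read every 5 s for 200 reads. IC50 from V0/V = 1+[I]/IC50.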

Ceratobasidium cereale [28] = test: Antifungal activity against Rhizoctonia cerealis assessed as reduction in growth mycelium growth rate method relative to control; format: functional, organism-based
Procedure, shortened: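 EC50 against R. cerealis derived from mycelium growth-rate inhibition over a concentration series, using a probit fit: Probit = m(log10[I] − log10[EC50]) + 5.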

Row | SMILES | MIC (Candida albicans [1]) [mg/L] | inhibition at 50 µg/mL (Colletotrichum) [%] | inhibition at 50 µg/mL (Phytophthora capsici) [%] | inhibition (INH) [3] [%] | MIC (Candida albicans [5]) [mg/L] | inhibition at 50 µg/mL (Sclerotinia sclerotiorum) [%] | inhibition [8] [%] | inhibition at 50 µg/mL [9] [%] | inhibition (Arabidopsis thaliana [11]) [%] | inhibition (Candida albicans [13]) [%] | MIC (Candida albicans [14]) [mg/L] | inhibition at 50 µg/mL (Ceratobasidium cereale [15]) [%] | MIC (Candida albicans [17]) [mg/L] | MIC (Candida albicans [18]) [mg/L] | MIC (Candida albicans [20]) [mg/L] | inhibition (INH) [21] [%] | inhibition at 500 µg/mL (Tobacco mosaic virus [23]) [%] | inhibition at 50 µg/mL (Fusarium fujikuroi) [%] | inhibition (Candida albicans [24]) [%] | inhibition (Arabidopsis thaliana [25]) [%] | further results
1 | COc1cc(OC)nc(Sc2ccc(Br)cc2C(=O)O)n1 | > 100 | 40.5 | 33.3 | 80.7 | > 100 | 63.9 | 0 | 37.5 | 61 | 97 | > 100 | 72.6 | > 100 | > 100 | > 100 | 93.6 | 0 | 27.3 | 50.5 | 100 | inhibition at 300 g/ha (Amaranthus retroflexus [2]): 93.8%; inhibition at 300 g/ha (Amaranthus retroflexus [4]): 58.7%; inhibition at 300 g/ha [6]: 80.2%; inhibition at 100 µg/mL (Tobacco mosaic virus [7]): 0%; inhibition at 300 g/ha [10]: 89.9%; inhibition at 300 g/ha (Echinochloa crus-galli [12]): 0%; inhibition at 300 g/ha (Echinochloa crus-galli [16]): 72.3%; inhibition at 300 g/ha (Digitaria adscendens [19]): 12.8%; mortality at 600 µg/mL (Mythimna separata): 65%; inhibition at 300 g/ha (Digitaria adscendens [22]): 27%
2 | COc1nc(OC)nc(Sc2ccc(Br)cc2C#N)n1 | > 100 | 21.4 | 8.3 | 0 | > 100 | 19.4 | 100 | 70.3 | 57.3 | 81.1 | > 100 | 66.7 | > 100 | > 100 | > 100 | 14 | 0 | 30.3 | 37.4 | 85.5 | CC50 at 48 h [26]: 53.5 µM; inhibition (Tobacco mosaic virus [7]): inactive; IC50 [27]: 4.54 µM; mortality at 600 µg/mL (Mythimna separata): 20%
3 | COc1cc(OC)nc(Sc2cccc(Cl)c2C(=O)O)n1 [PYRITHIOBAC] | > 100 | 45.3 | 44.7 | 90.2 | > 100 | 64.8 | 12.2 | 60.3 | 96 | 40 | > 100 | 86.9 | > 100 | > 100 | > 100 | 97 |  | 12.6 | 20 | 100 | inhibition at 300 g/ha (Amaranthus retroflexus [2]): 96.3%; inhibition at 300 g/ha (Amaranthus retroflexus [4]): 61.2%; inhibition at 300 g/ha [6]: 92.3%; inhibition at 300 g/ha [10]: 95.2%; inhibition at 300 g/ha (Echinochloa crus-galli [12]): 63.4%; inhibition at 300 g/ha (Echinochloa crus-galli [16]): 59.5%; inhibition at 300 g/ha (Digitaria adscendens [19]): 36.6%; inhibition at 300 g/ha (Digitaria adscendens [22]): 63.8%; EC50 (Ceratobasidium cereale [28]): 15.4 mg/L (≈ 47.1 µM)
4 | COc1cc(OC)nc(Sc2ccc(F)cc2C(=O)O)n1 | 25 (≈ 80.6 µM) |  |  | 72 | 100 (≈ 322 µM) |  |  |  | 70.1 | 97.7 | 3.12 (≈ 10.1 µM) |  | 25 (≈ 80.6 µM) | 100 (≈ 322 µM) | 25 (≈ 80.6 µM) | 86 | 47 |  | 73.7 | 100 | inhibition at 300 g/ha (Amaranthus retroflexus [2]): 61.1%; inhibition at 300 g/ha (Amaranthus retroflexus [4]): 50.6%; inhibition at 300 g/ha [6]: 75.8%; inhibition at 100 µg/mL (Tobacco mosaic virus [7]): 11.4%; inhibition at 300 g/ha [10]: 85.2%; inhibition at 300 g/ha (Echinochloa crus-galli [12]): 13.8%; inhibition at 300 g/ha (Echinochloa crus-galli [16]): 24.3%; inhibition at 300 g/ha (Digitaria adscendens [19]): 33%; inhibition at 300 g/ha (Digitaria adscendens [22]): 0%
5 | COc1nc(OC)nc(Sc2cccc(I)c2C#N)n1 | > 100 | 33.3 | 8.3 | 0 | > 100 | 11.1 | 100 | 29.7 | 51.6 | 69.3 | > 100 | 52.4 | > 100 | > 100 | > 100 | 51.6 | 22.8 | 30.3 | 45.4 | 66.7 | CC50 at 48 h [26]: 30.5 µM; inhibition (Tobacco mosaic virus [7]): inactive; IC50 [27]: 3.3 µM; mortality at 600 µg/mL (Mythimna separata): 45%
